# According to ChEMBL document CHEMBL4229355, “Synthesis of 3'-halo-5'-norcarbocyclic nucleoside phosphonates as potent anti-HIV agents” (Eur J Med Chem, 2018):
# Active and inactive are the calls of the source. No cut-off for these calls is given here.
# Key:
# [1] = Cytotoxicity against human PBMC assessed as reduction in cell growth after 7 days by MTT assay; assay type: cell-based
# Procedure, shortened: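 Percent cell viability plotted against compound concentration and fitted to quadratic curves; CC₅₀ is the concentration reducing cell growth by 50%.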
# dengue virus type 2 = assay: Antiviral activity against Dengue virus 2; assay type: functional, organism-based
# Chikungunya virus = assay: Antiviral activity against Chikungunya virus; assay type: functional, organism-based
# Human alphaherpesvirus 1 = assay: Antiviral activity against HSV-1; assay type: functional, organism-based
# Zika virus = assay: Antiviral activity against Zika virus; assay type: functional, organism-based
# Human alphaherpesvirus 2 = assay: Antiviral activity against HSV-2; assay type: functional, organism-based
# [2] = tested on: Human immunodeficiency virus 1; assay: Antiviral activity against HIV1 LAI infected in PHA-P activated human PBMC assessed as reduction in viral replication preincubated with cells for 30 mins followed by viral infection and measured at day 7 post infection by reverse transcriptase activity-based assay; assay type: functional, organism-based; conditions: Human immunodeficiency virus 1, LAI
# Procedure, shortened: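 PHA-P-activated PBMCs (1.5 × 10⁵ cells) pre-treated 30 min with increasing compound concentrations, then infected with HIV-1 LAI at 100 TCID₅₀; supernatants harvested day 7 post-infection and stored at −20 °C. Percent inhibition of RT activity plotted against concentration and fitted to quadratic curves to give EC₅₀. Mean from 3 blood donors.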
SMILES,CC50 at 168 h [1] [µM],Activity (dengue virus type 2),Activity (Chikungunya virus),Activity (Human alphaherpesvirus 1),Activity (Zika virus),Activity (Human alphaherpesvirus 2),EC50 [2] [µM]
O=P(O)(O)CO[C@H]1C[C@@H](n2cnc3c(O)ncnc32)C=C1I (racemic),≥ 10,inactive,inactive,inactive,inactive,inactive,≥ 10
Nc1nc(O)c2ncn([C@H]3C=C(I)[C@@H](OCP(=O)(O)O)C3)c2n1 (racemic),≥ 10,inactive,inactive,inactive,inactive,inactive,≥ 10
Nc1ncnc2c1ncn2[C@H]1C=C(I)[C@@H](OCP(=O)(O)O)C1 (racemic),≥ 10,inactive,inactive,inactive,inactive,inactive,5.9
O=P(O)(O)CO[C@H]1C[C@@H](n2cnc3c(NC4CC4)ncnc32)C=C1I (racemic),≥ 10,inactive,inactive,inactive,inactive,inactive,≥ 10
Nc1nc2c(ncn2[C@H]2C=C(F)[C@@H](OCP(=O)(O)O)C2)c(=O)[nH]1 (racemic),≥ 10,inactive,inactive,inactive,inactive,inactive,≥ 10
Nc1ncnc2c1ncn2[C@H]1C=C(F)[C@@H](OCP(=O)(O)O)C1 (racemic),≥ 10,inactive,inactive,inactive,inactive,inactive,0.88
C[C@H](Cn1cnc2c(N)ncnc21)OCP(=O)(O)O [TENOFOVIR ANHYDROUS],≥ 10,,,,,,1.1
